Reference: ChEMBL document CHEMBL1153986, “Novel approach for chemotype hopping based on annotated databases of chemically feasible fragments and a prospective case study: new melanin concentrating hormone antagonists” (J Med Chem, 2009)
Each block holds one molecule with its values, some of them ahead of it.

Legend:
[1] = target: T1, Melanin-concentrating hormone receptor 1 (Homo sapiens, UniProt Q99705); assay: Antagonist activity at MCH1R; assay type: functional
Outline: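 MCH-1 receptor-expressing CHO cells seeded 24 h before (5000 cells/well), loaded with calcium assay kit containing 10 mM probenicide for 90 min at 37 °C, 5% CO2. Serial dilutions of compound added, 20 min at room temperature in the dark, then submaximal MCH challenge; intracellular calcium change recorded on FLIPR III.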

[2] = target: T1, Melanin-concentrating hormone receptor 1
[3] = target: T1, Melanin-concentrating hormone receptor 1; assay: Antagonist activity at MCH1R by [35S]GTPgammaS binding assay; assay type: functional

T1 sequence (Q99705 whole entry): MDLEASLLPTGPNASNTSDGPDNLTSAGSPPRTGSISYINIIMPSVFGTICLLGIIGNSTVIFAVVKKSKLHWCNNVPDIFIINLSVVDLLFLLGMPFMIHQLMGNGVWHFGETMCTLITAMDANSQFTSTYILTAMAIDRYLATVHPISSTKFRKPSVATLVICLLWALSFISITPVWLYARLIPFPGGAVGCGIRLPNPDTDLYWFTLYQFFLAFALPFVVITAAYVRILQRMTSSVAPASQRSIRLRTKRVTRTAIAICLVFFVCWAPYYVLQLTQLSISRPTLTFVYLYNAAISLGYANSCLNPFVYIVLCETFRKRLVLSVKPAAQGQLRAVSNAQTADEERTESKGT

SMILES: COc1cc(-n2ccnc(CCCc3ccccc3)c2=O)ccc1OCCN1CCCC1
IC50 [2]: 105 nM

SMILES: COc1cc(-n2ccnc(OCCc3ccccc3)c2=O)ccc1OCCN1CCCC1
IC50 [2]: 83.2 nM

SMILES: CN(C)CCOc1ccc(-n2ccn(-c3ccc(Oc4ccccc4)cc3)c2=O)cc1
IC50 [1]: > 100 nM

SMILES: CN[C@@H]1CCN(c2ccc(-n3ccc4cc(-c5ccc(C(F)(F)F)cc5)sc4c3=O)cn2)C1
Ki [1]: 3.3 nM

SMILES: CC(C)N(C)c1nc2cc(-c3noc(COCc4ccc(Cl)cc4)n3)ccc2[nH]1
IC50 [1]: 7 nM

SMILES: COc1cc(-n2nnc3cc(-c4ccc(Cl)cc4)sc3c2=O)ccc1N1CC[C@@H](O)C1
IC50 [1]: > 5000 nM

SMILES: O=c1cc(/C=C/c2ccccc2)ccn1-c1ccc(OCCN2CCCC2)cc1
Activity [1]: 1.5 nM

SMILES: COc1cc(-n2cnc3cc(-c4ccccc4)ccc3c2=O)ccc1OCCN1CCCC1
Activity [1]: 2.1 nM

Next, values leading:

Ki [1]: 77 nM
SMILES: COc1cc(-c2cnc3[nH]c(-c4ccc(Cl)cc4)cn3c2=O)ccc1OCCN1CCCC1

IC50 [2]: 45.7 nM
SMILES: COc1cc(-n2ccnc(NCCc3ccccc3)c2=O)ccc1OCCN1CCCC1

Ki [1]: 3.16 nM
SMILES: Cn1cc(CCN2CCCC2)c2ccc(-n3ccc4nc(-c5ccc(Cl)cc5)sc4c3=O)cc21

Ki [1]: 3 nM
SMILES: CCN(CC)Cc1ccc2c(c1)CCC(N1CCN(CCc3ccc(F)cc3)CC1=O)C2 (centres undefined)

IC50 [3]: 19 nM
SMILES: CN(C)CC1CCc2cc(NC(=O)c3ccc(-c4ccc(F)cc4)cc3)ccc2C1 (centres undefined)

Activity [1]: 1.9 nM
SMILES: C(=C\c1ccc(-c2nnc(CSCCOc3ccccc3)o2)cc1)/CN1CCCC1
